From ChEMBL document CHEMBL1177718, “Phosphoramidate ProTides of 2'-C-methylguanosine as highly potent inhibitors of hepatitis C virus. Study of their in vitro and in vivo properties” (J Med Chem, 2010)

Tests used:
[1] = Cytotoxicity against human HuH7 cells after 72 hrs by celltiter-glo assay; format: cell-based, Huh-7
Outline: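 Replicon 1b Huh7 cells seeded 2 × 10⁴/well; after 24 h, 11 serial 2× dilutions from 100 μM (three repeats each) with no-compound control; 72 h at 37 °C, CO₂, log-phase growth; viability by CellTiter-Glo luminescence; CC₅₀ = concentration giving 50% signal.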

Hepatitis C virus = experiment: Antiviral activity against HCV1b infected in human HuH7 cells assessed as inhibition of viral replication after 48 hrs by luciferase reporter gene assay; format: functional, organism-based, Hepacivirus hominis; settings: genotype 1b, Huh-7, 48 h
Outline: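 Huh7 cells carrying genotype 1b bicistronic subgenomic replicon, seeded 2 × 10⁴/well without G-418; compounds added 18-24 h later, 48 h exposure; 3× or 4× serial dilutions over 0.0001-10 μM in triplicate/quadruplicate; Renilla luciferase read-out versus untreated cells; EC₅₀ by four-parameter sigmoidal nonlinear regression; at least three independent assays.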

[2] = Metabolic stability in mouse plasma assessed as compound remaining at 1 ug/ml after 4 hrs; format: ADME, cell-free; settings: read-out: Stability
Homo sapiens [3] = organism: Homo sapiens; experiment: Metabolic stability in human plasma assessed as compound remaining at 1 ug/ml after 4 hrs
[4] = Metabolic stability in cynomolgus monkey plasma assessed as compound remaining at 1 ug/ml after 4 hrs; format: ADME, cell-free, Macaca fascicularis; settings: read-out: Stability
Outline: (§1)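 Duplicate incubations; compound at final 1 μg/mL in plasma preincubated and kept at […]; samples taken at 30 or 240 min, quenched with ice-cold acetonitrile, centrifuged, supernatant diluted with water; parent quantified by LC-MS/MS (Polar-RP column, formic acid water/acetonitrile gradient, positive ion mode); % remaining reported.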

[5] = Metabolic stability in dog plasma assessed as compound remaining at 1 ug/ml after 30 mins; format: ADME, cell-free, Canis lupus familiaris; settings: read-out: Stability; outline: as §1
[6] = Metabolic stability in mouse plasma assessed as compound remaining at 1 ug/ml after 30 mins; format: ADME, cell-free; settings: read-out: Stability
[7] = Metabolic stability in rat plasma assessed as compound remaining at 1 ug/ml after 30 mins; format: ADME, cell-free; settings: read-out: Stability; outline: as §1
Homo sapiens [8] = organism: Homo sapiens; experiment: Metabolic stability in human plasma assessed as compound remaining at 1 ug/ml after 30 mins
[9] = Metabolic stability in dog plasma assessed as compound remaining at 1 ug/ml after 4 hrs; format: ADME, cell-free, Canis lupus familiaris; settings: read-out: Stability; outline: as §1
[10] = Metabolic stability in cynomolgus monkey plasma assessed as compound remaining at 1 ug/ml after 30 mins; format: ADME, cell-free, Macaca fascicularis; settings: read-out: Stability; outline: as §1
[11] = Metabolic stability in rat plasma assessed as compound remaining at 1 ug/ml after 4 hrs; format: ADME, cell-free; settings: read-out: Stability; outline: as §1
[12] = Metabolic stability in human liver S9 fraction assessed as compound remaining at 10 uM after 60 mins by HPLC analysis in presence of NADP; format: ADME, subcellular; settings: read-out: Stability
Outline: (§2)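 Liver or intestinal S9 at final 1 mg/mL in 50 mM potassium phosphate, with or without NADPH-regenerating system (1.3 mM NADP, 3.3 mM glucose-6-phosphate, 0.4 U/mL G6PDH, 3.3 mM MgCl₂); 10 min preincubation at 37 °C; compound at final 10 μM; samples at start and 60 min quenched in cold acetonitrile, centrifuged, HPLC; % parent remaining.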

[13] = Metabolic stability in dog liver S9 fraction assessed as compound remaining at 10 uM after 60 mins by HPLC analysis in presence of NADP; format: ADME, subcellular, Canis lupus familiaris; settings: read-out: Stability; outline: as §2
[14] = Metabolic stability in human liver S9 fraction assessed as compound remaining at 10 uM after 60 mins by HPLC analysis in absence of NADP; format: ADME, subcellular; settings: read-out: Stability; outline: as §2
[15] = Metabolic stability in dog liver S9 fraction assessed as compound remaining at 10 uM after 60 mins by HPLC analysis in absence of NADP; format: ADME, subcellular, Canis lupus familiaris; settings: read-out: Stability; outline: as §2
[16] = Metabolic stability in human intestine S9 fraction assessed as compound remaining at 10 uM after 60 mins by HPLC analysis in absence of NADP; format: ADME, tissue-based; settings: read-out: Stability; outline: as §2
[17] = Metabolic stability in dog intestine S9 fraction assessed as compound remaining at 10 uM after 60 mins by HPLC analysis in presence of NADP; format: ADME, tissue-based, Canis lupus familiaris; settings: read-out: Stability; outline: as §2
[18] = Metabolic stability in human intestine S9 fraction assessed as compound remaining at 10 uM after 60 mins by HPLC analysis in presence of NADP; format: ADME, tissue-based; settings: read-out: Stability; outline: as §2
[19] = Cmax in ICR mouse plasma at 50 mg/kg, po by LC-MS/MS analysis; format: ADME, organism-based; set-up: dose 50 mg/kg, route oral
Plasma = experiment: Dose normalized AUC in ICR mouse plasma at 50 mg/kg, po by LC-MS/MS analysis; format: ADME, organism-based; set-up: dose 50 mg/kg, route oral; settings: in vivo
[20] = Metabolic stability in dog intestine S9 fraction assessed as compound remaining at 10 uM after 60 mins by HPLC analysis in absence of NADP; format: ADME, tissue-based, Canis lupus familiaris; settings: read-out: Stability; outline: as §2

Row | SMILES | CC50 at 72 h [1] [µM] | EC50 (Hepatitis C virus) [µM] | remaining at 4 h, 1 ug/ml [2] [%] | remaining at 4 h, 1 ug/ml (Homo sapiens [3]) [%] | remaining at 4 h, 1 ug/ml [4] [%] | remaining at 0.5 h, 1 ug/ml [5] [%] | remaining at 0.5 h, 1 ug/ml [6] [%] | remaining at 0.5 h, 1 ug/ml [7] [%] | remaining at 0.5 h, 1 ug/ml (Homo sapiens [8]) [%] | remaining at 4 h, 1 ug/ml [9] [%] | remaining at 0.5 h, 1 ug/ml [10] [%] | remaining at 4 h, 1 ug/ml [11] [%] | also measured
1 | C[C@H](NP(=O)(OC[C@H]1O[C@@H](n2cnc3c(=O)[nH]c(N)nc32)[C@](C)(O)[C@@H]1O)Oc1cccc2ccccc12)C(=O)OC1CCCC1 (stereo not given in full) | > 100 | 0.07 | – | – | – | – | – | – | – | – | – | – | –
2 | CCCCOC(=O)[C@H](C)NP(=O)(OC[C@H]1O[C@@H](n2cnc3c(=O)[nH]c(N)nc32)[C@](C)(O)[C@@H]1O)Oc1cccc2ccccc12 (stereo not given in full) | > 100 | 0.1 | 0 | 97 | 81 | 95 | 0 | 0.4 | 100 | 90 | 98 | 0 | –
3 | CCCCCOC(=O)[C@H](C)NP(=O)(OC[C@H]1O[C@@H](n2cnc3c(=O)[nH]c(N)nc32)[C@](C)(O)[C@@H]1O)Oc1cccc2ccccc12 (stereo not given in full) | – | 0.091 | 0 | 96 | 94 | 98 | 0 | 0 | 100 | 98 | 94 | 0 | –
4 | C[C@H](NP(=O)(OC[C@H]1O[C@@H](n2cnc3c(=O)[nH]c(N)nc32)[C@](C)(O)[C@@H]1O)Oc1cccc2ccccc12)C(=O)OC1CCCCC1 (stereo not given in full) | > 100 | 0.045 | 0 | 100 | 100 | 100 | 2.9 | 2.5 | 100 | 100 | 100 | 0.5 | –
5 | C[C@H](NP(=O)(OC[C@H]1O[C@@H](n2cnc3c(=O)[nH]c(N)nc32)[C@](C)(O)[C@@H]1O)Oc1cccc2ccccc12)C(=O)OCCc1ccccc1 (stereo not given in full) | > 100 | 0.09 | – | – | – | – | – | – | – | – | – | – | –
6 | C[C@H](NP(=O)(OC[C@H]1O[C@@H](n2cnc3c(=O)[nH]c(N)nc32)[C@](C)(O)[C@@H]1O)Oc1cccc2ccccc12)C(=O)OCCCc1ccccc1 (stereo not given in full) | > 100 | 0.17 | – | – | – | – | – | – | – | – | – | – | –
7 | COC(=O)[C@H](CCSC)NP(=O)(OC[C@H]1O[C@@H](n2cnc3c(=O)[nH]c(N)nc32)[C@](C)(O)[C@@H]1O)Oc1cccc2ccccc12 (stereo not given in full) | > 100 | 0.28 | – | – | – | – | 76 | – | – | – | – | – | remaining at 1 h, 10 µM [12]: 3%; remaining at 1 h, 10 µM [13]: 40%; remaining at 1 h, 10 µM [14]: 14%; remaining at 1 h, 10 µM [15]: 57%; remaining at 1 h, 10 µM [16]: 27%; remaining at 1 h, 10 µM [17]: 56%; remaining at 1 h, 10 µM [18]: 42%
8 | CSCC[C@H](NP(=O)(OC[C@H]1O[C@@H](n2cnc3c(=O)[nH]c(N)nc32)[C@](C)(O)[C@@H]1O)Oc1cccc2ccccc12)C(=O)OC(C)C (stereo not given in full) | > 100 | 0.34 | 32 | – | 93 | 100 | 76 | 2.3 | – | 100 | 96 | 0.5 | –
9 | CC(C)(NP(=O)(OC[C@H]1O[C@@H](n2cnc3c(=O)[nH]c(N)nc32)[C@](C)(O)[C@@H]1O)Oc1cccc2ccccc12)C(=O)OCc1ccccc1 (stereo not given in full) | – | 1.5 | 0 | 41 | 83 | 100 | 0 | 0 | 100 | 100 | 92 | 0 | –
10 | CC(C)[C@H](NP(=O)(OC[C@H]1O[C@@H](n2cnc3c(=O)[nH]c(N)nc32)[C@](C)(O)[C@@H]1O)Oc1ccc2ccccc2c1)C(=O)OCc1ccccc1 (stereo not given in full) | > 100 | 1.7 | 76 | 100 | 95 | 95 | 99 | 49 | 93 | 99 | 100 | 22 | –
11 | CC(C)[C@@H](NP(=O)(OC[C@H]1O[C@@H](n2cnc3c(=O)[nH]c(N)nc32)[C@](C)(O)[C@@H]1O)Oc1cccc2ccccc12)C(=O)OCc1ccccc1 (stereo not given in full) | > 100 | > 3 | 8 | 82 | 80 | 69 | 51 | 82 | 70 | 61 | 68 | 56 | –
12 | CC(OC(=O)[C@@H](NP(=O)(OC[C@H]1O[C@@H](n2cnc3c(=O)[nH]c(N)nc32)[C@](C)(O)[C@@H]1O)Oc1cccc2ccccc12)C(C)C)c1ccccc1 (stereo not given in full) | – | > 3 | – | – | – | 100 | 100 | – | 97 | – | – | – | –
13 | CC(C)[C@H](NP(=O)(OC[C@H]1O[C@@H](n2cnc3c(=O)[nH]c(N)nc32)[C@](C)(O)[C@@H]1O)Oc1cccc2ccccc12)C(=O)OCCc1ccccc1 (stereo not given in full) | > 100 | 1.7 | – | – | – | – | – | – | – | – | – | – | –
14 | CC(C)[C@H](NP(=O)(OC[C@H]1O[C@@H](n2cnc3c(=O)[nH]c(N)nc32)[C@](C)(O)[C@@H]1O)Oc1cccc2ccccc12)C(=O)OCc1cccc(Cl)c1 (stereo not given in full) | – | 0.68 | – | – | – | 90 | 79 | – | 100 | – | – | – | Cmax [19]: 388 ng/mL; AUC (Plasma): > 33 ng·h/mL
15 | Cc1ccccc1COC(=O)[C@@H](NP(=O)(OC[C@H]1O[C@@H](n2cnc3c(=O)[nH]c(N)nc32)[C@](C)(O)[C@@H]1O)Oc1cccc2ccccc12)C(C)C (stereo not given in full) | > 100 | 1 | – | – | – | 100 | 67 | – | 100 | – | – | – | Cmax [19]: 668 ng/mL; AUC (Plasma): 52 ng·h/mL
16 | CC(C)[C@H](NP(=O)(OC[C@H]1O[C@@H](n2cnc3c(=O)[nH]c(N)nc32)[C@](C)(O)[C@@H]1O)Oc1cccc2ccccc12)C(=O)OCC(C)(C)C (stereo not given in full) | > 100 | 1.5 | – | – | – | 79 | 77 | – | 91 | – | – | – | Cmax [19]: 652 ng/mL; AUC (Plasma): > 45 ng·h/mL
17 | COC(=O)[C@H](C)NP(=O)(OC[C@H]1O[C@@H](n2cnc3c(=O)[nH]c(N)nc32)[C@](C)(O)[C@@H]1O)Oc1cccc2ccccc12 (stereo not given in full) | > 50 | 0.21 | – | – | – | – | 1.7 | – | – | – | – | – | remaining at 1 h, 10 µM [12]: 20%; remaining at 1 h, 10 µM [13]: 67%; remaining at 1 h, 10 µM [14]: 40%; remaining at 1 h, 10 µM [15]: 85%; remaining at 1 h, 10 µM [20]: 54%; remaining at 1 h, 10 µM [16]: 63%; remaining at 1 h, 10 µM [17]: 50%; remaining at 1 h, 10 µM [18]: 60%
18 | CC(OC(=O)[C@H](C)NP(=O)(OC[C@H]1O[C@@H](n2cnc3c(=O)[nH]c(N)nc32)[C@](C)(O)[C@@H]1O)Oc1cccc2ccccc12)c1ccccc1 (mixture of isomers) | > 100 | 0.095 | 0 | 86 | 88 | 97 | 2.2 | 0.7 | 86 | 93 | 100 | 0.3 | –
